Results reported in ChEMBL document CHEMBL1212762, “In vivo activity of ceftobiprole in murine skin infections due to Staphylococcus aureus and Pseudomonas aeruginosa” (Antimicrob Agents Chemother, 2010).

Assays:
[1] = system: Pseudomonas aeruginosa; assay: Antimicrobial activity against Pseudomonas aeruginosa OC 4351 infected in immunocompromized SKH1 mouse assessed as lesion volume at 6.2 mg/kg/day, sc measured after 48 hrs postinfection (reference value: 2234 mm3); type: functional; conditions: route subcutaneous
[2] = system: Pseudomonas aeruginosa; assay: Antimicrobial activity against Pseudomonas aeruginosa OC 4351 infected in immunocompromized SKH1 mouse assessed as lesion volume at 25 mg/kg/day, sc measured after 48 hrs postinfection (reference value: 2234 mm3); type: functional; conditions: route subcutaneous
[3] = system: Pseudomonas aeruginosa; assay: Antimicrobial activity against Pseudomonas aeruginosa OC 4351 infected in immunocompromized SKH1 mouse assessed as lesion volume at 100 mg/kg/day, sc measured after 48 hrs postinfection (reference value: 2234 mm3); type: functional; conditions: route subcutaneous
[4] = system: Pseudomonas aeruginosa; assay: Antimicrobial activity against Pseudomonas aeruginosa OC 4354 infected in immunocompromized SKH1 mouse assessed as lesion volume at 1.6 mg/kg/day, sc measured after 48 hrs postinfection (reference value: 2195 mm3); type: functional; conditions: route subcutaneous
[5] = system: Pseudomonas aeruginosa; assay: Antimicrobial activity against Pseudomonas aeruginosa OC 4351 infected in immunocompromized SKH1 mouse assessed as log change in bacterial colony forming units at 25 mg/kg/day, sc; type: functional; conditions: route subcutaneous
Method in brief: (§1)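 Female SKH1 hairless mice made neutropenic with ip cyclophosphamide (150 mg/kg 5 days and 100 mg/kg 1 day before infection). 0.2 ml s.c. Cytodex bead (0.1% vol/vol) inoculum in BHI: OC 4351 left flank, OC 4354 right flank. Drug s.c. at 1, 3, 25, 27 h postinfection. Killed at 48 h; skin homogenised in saline, plated on TSA 18 h 37°C; Δlog CFU/g versus inoculum. 5 mice/dose, run twice.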

[6] = system: Pseudomonas aeruginosa; assay: Antimicrobial activity against Pseudomonas aeruginosa OC 4354 infected in immunocompromized SKH1 mouse assessed as log change in bacterial colony forming unit at 6.2 mg/kg/day, sc; type: functional; conditions: route subcutaneous; method in brief: as §1
[7] = system: Pseudomonas aeruginosa; assay: Antimicrobial activity against Pseudomonas aeruginosa OC 4354 infected in immunocompromized SKH1 mouse assessed as log change in bacterial colony forming unit at 100 mg/kg/day, sc; type: functional; conditions: route subcutaneous; method in brief: as §1
[8] = fT>MIC in Staphylococcus aureus OC 8525 infected sc dosed SKH1 mouse at 50 mg/kg, sc administered twice at 1 and 3 hrs after infection; type: functional; conditions: route subcutaneous
[9] = fT>MIC in Pseudomonas aeruginosa OC 4354 infected sc dosed SKH1 mouse at 50 mg/kg, sc administered twice at 1 and 3 hrs after infection; type: functional; conditions: route subcutaneous
[10] = fT>MIC in Pseudomonas aeruginosa OC 4351 infected sc dosed SKH1 mouse administered in 24 hrs dosing interval; type: functional
[11] = Tmax in immunocompromized SKH1 mouse plasma at 50 mg/kg, sc; type: ADME, organism-based; parameters: dose 50 mg/kg, route subcutaneous
Method in brief: (§2)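 Female SKH1 hairless mice, immunocompetent or cyclophosphamide-neutropenic, infected s.c. with MRSA OC 8525 or P. aeruginosa OC 4354 on the Cytodex beads (left flank), sterile beads on the right. Single dose 24 h later: s.c. at the nape, or linezolid 50 mg/kg oral. Plasma and skin (DMSO homogenate) sampled over time, HPLC with diode array.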

[12] = Tmax in immunocompromized SKH1 mouse skin at 50 mg/kg, sc; type: ADME, organism-based, Zone of skin; parameters: dose 50 mg/kg, route subcutaneous; method in brief: as §2
[13] = Tmax in Staphylococcus aureus infected […] SKH1 mouse skin at 50 mg/kg, sc; type: ADME, organism-based, Zone of skin; parameters: dose 50 mg/kg, route subcutaneous
[14] = system: Zone of skin; assay: fCmax in Staphylococcus aureus infected […] SKH1 mouse skin at 50 mg/kg, sc; type: ADME, organism-based; parameters: dose 50 mg/kg, route subcutaneous; conditions: in vivo
[15] = system: Zone of skin; assay: fAUC (0-infinity) in immunocompromized SKH1 mouse skin at 50 mg/kg, sc; type: ADME, organism-based; parameters: dose 50 mg/kg, route subcutaneous; conditions: in vivo; method in brief: as §2
[16] = system: Zone of skin; assay: fAUC (0-infinity) in Staphylococcus aureus infected immunocompromized SKH1 mouse skin at 50 mg/kg, sc; type: ADME, organism-based; parameters: dose 50 mg/kg, route subcutaneous; conditions: in vivo
[17] = Protein binding in mouse plasma; type: ADME, cell-free; conditions: read-out: PPB (converted)
[18] = system: Staphylococcus aureus; assay: Antimicrobial activity against methicillin-resistant Staphylococcus aureus OC 8525 assessed as inhibition of growth by broth microdilution method; type: functional
[19] = system: Pseudomonas aeruginosa; assay: Antimicrobial activity against Pseudomonas aeruginosa OC 4354 assessed as inhibition of growth by broth microdilution method; type: functional
[20] = Half life in immunocompetent SKH1 mouse plasma at 50 mg/kg, sc; type: ADME, organism-based; parameters: dose 50 mg/kg, route subcutaneous
[21] = Half life in immunocompetent SKH1 mouse skin at 50 mg/kg, sc; type: ADME, organism-based, Zone of skin; parameters: dose 50 mg/kg, route subcutaneous; method in brief: as §2
[22] = Half life in Staphylococcus aureus infected immunocompetent SKH1 mouse skin at 50 mg/kg, sc; type: ADME, organism-based, Zone of skin; parameters: dose 50 mg/kg, route subcutaneous; method in brief: as §2
[23] = Tmax in immunocompetent SKH1 mouse plasma at 50 mg/kg, sc; type: ADME, organism-based; parameters: dose 50 mg/kg, route subcutaneous; method in brief: as §2
[24] = system: Plasma; assay: fCmax in immunocompetent SKH1 mouse plasma at 50 mg/kg, sc; type: ADME, organism-based; parameters: dose 50 mg/kg, route subcutaneous; conditions: in vivo; method in brief: as §2
[25] = system: Plasma; assay: fAUC (0-infinity) in immunocompetent SKH1 mouse plasma at 50 mg/kg, sc; type: ADME, organism-based; parameters: dose 50 mg/kg, route subcutaneous; conditions: in vivo; method in brief: as §2
[26] = system: Staphylococcus aureus; assay: Antimicrobial activity against methicillin-susceptible Staphylococcus aureus Smith OC 4172 infected in SKH1 mouse assessed as log change in bacterial colony forming unit per gram of skin tissue at 25 mg/kg/day, sc (reference value: 1.6 deltalog CFU); type: functional; conditions: route subcutaneous
Method in brief: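 Female hairless immunocompetent SKH1 mice were anaesthetised and injected s.c. with 0.2 ml Cytodex bead inoculum (0.1% vol/vol beads in BHI; 6.7–7.0 log10 CFU/mouse): MSSA OC 4172 in the left flank, MRSA OC 8525 in the right. Drug was given at 1, 3, 25 and 27 h post-infection. At 48 h, flank lesions were excised, weighed and homogenised in saline, then plated on TSA (18 h, 37°C). The value is Δlog CFU/g versus the inoculum, from 5 mice/dose, run twice and pooled.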

[27] = system: Staphylococcus aureus; assay: Antimicrobial activity against methicillin-susceptible Staphylococcus aureus Smith OC 4172 infected in SKH1 mouse assessed as log change in bacterial colony forming unit per gram of skin tissue at 100 mg/kg/day, sc (reference value: 1.6 deltalog CFU); type: functional; conditions: route subcutaneous
[28] = Half life in Pseudomonas aeruginosa infected immunocompromized SKH1 mouse skin at 50 mg/kg, sc
[29] = system: Staphylococcus aureus; assay: Antimicrobial activity against methicillin-resistant Staphylococcus aureus OC 8525 infected immunocompetent SKH1 mouse assessed as lesion volume at 6.2 mg/kg/day, sc measured after 48 hrs postinfection (reference value: 1535 mm3); conditions: route subcutaneous
[30] = system: Staphylococcus aureus; assay: Antimicrobial activity against methicillin-resistant Staphylococcus aureus OC 8525 infected immunocompetent SKH1 mouse assessed as lesion volume at 100 mg/kg/day, sc measured after 48 hrs postinfection (reference value: 1535 mm3); conditions: route subcutaneous
[31] = system: Staphylococcus aureus; assay: Antimicrobial activity against methicillin-susceptible Staphylococcus aureus Smith OC 4172 infected immunocompetent SKH1 mouse assessed as lesion volume at 1.6 mg/kg/day, sc measured after 48 hrs postinfection (reference value: 1181 mm3); conditions: route subcutaneous
[32] = system: Staphylococcus aureus; assay: Antimicrobial activity against methicillin-susceptible Staphylococcus aureus Smith OC 4172 infected immunocompetent SKH1 mouse assessed as lesion volume at 100 mg/kg/day, sc measured after 48 hrs postinfection (reference value: 1181 mm3); conditions: route subcutaneous

## Nc1nc(/C(=N/O)C(=O)N[C@@H]2C(=O)N3C(C(=O)O)=C(/C=C4\CCN([C@@H]5CCNC5)C4=O)CS[C@H]23)ns1 [CEFTOBIPROLE]
[1]
  Activity: 847 mm3
[2]
  Activity: 552 mm3
[3]
  Activity: 389 mm3
[4]
  Activity: 1833 mm3
[5]
  deltalog10CFU: -0.9
[6]
  deltalog10CFU: -0.4
[7]
  deltalog10CFU: -1.4
[8]
  fT>MIC: 3.3 h
[9]
  fT>MIC: 2.2 h
[10]
  fT>MIC: 9.1%
[11]
  Tmax: 7.5 min
[12]
  Tmax: 15 min
[13]
  Tmax: 15 min
[14]
  fCmax: 9 µg/g
[15]
  fAUC: 690 µg·min/mL
[16]
  fAUC: 704 µg·min/mL
[17]
  fraction unbound: 0.84
[18]
  MIC: 1 µg/mL
[19]
  MIC: 4 µg/mL
[20]
  half-life: 13 min
[21]
  half-life: 19 min
[22]
  half-life: 15 min
[23]
  Tmax: 7.5 min
[24]
  fCmax: 66 µg/mL
[25]
  fAUC: 2336 µg·min/mL
[26]
  deltalog10CFU: 1.5
[27]
  deltalog10CFU: -1.7
[28]
  half-life: 76 min
[29]
  Activity: 896 mm3
[30]
  Activity: 484 mm3
[31]
  Activity: 937 mm3
[32]
  Activity: 555 mm3
